Compound activity (PubChem BioAssay)
Sampled rows, rich in hits. Any-hit rate of the full collection: about 4.7%.
MrgX1 antag: human MrgX1 receptor antagonism, primary screen | MRGX1-HEK293 calcium flux, Fluo-4, BAM8-22 antagonism; hits give low values | Q96LB2 | B-score at 10 µM | actives 1.3% (n = 310,000);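 active = calcium-response B-score plate-corrected more than 3 library SD below zero, starting fluorescence within 5 deviations, no agonist response on first addition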;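 also: peak minus trough fluorescence over baseline after final BAM8-22 challenge near maximal dose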
KCC2 mod: modulates chloride dependent transport by human KCC2; B-score of Tl+ flux slope (higher = more flux/activation; lower = inhibition) at 10 µM; Q9H2X9; KCC2 cells, thallium flux FluoZin-2 fluorescence; actives 2.2% (n = 190,000);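 active = thallium flux slope and its plate-corrected score both differing from the plate sample mean at a set confidence after two filtering rounds, in either direction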;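 also: slope of fluorescence scaled to starting intensity during 10 to 20 s after thallium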
MrgX1 allo act: allosterically activates human MrgX1 receptor signaling. Q96LB2. MrgX1-HEK293, Fluo-4 calcium flux, FDSS; hits give high values. B-score at 10 µM. actives 0.63% (n = 310,000). AID 588675;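 active = plate-corrected calcium response at least 3 library SD above typical, normal starting fluorescence, not activating the receptor alone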;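 also: compound read alongside a low EC10 to EC30 dose of BAM8-22 agonist; peak minus trough fluorescence over baseline measured at the second addition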
RGS4 act: RGS4 potentiation or activation; HEK293 M3R/inducible RGS4, carbachol calcium flux Fluo4; hits give low values; B-score at 10 µM; actives 0.92% (n = 310,000);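 active = B-score of the integrated calcium signal more than 4 SD below the library mean, with starting fluorescence not abnormally high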;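 also: negative B-score means reduced calcium response which marks RGS4 activation or potentiation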
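Assay system: HEK293 FlpIn-TREx cells, stable M3R, doxycycline-inducible RGS4 / Probe or stimulus: carbachol, ECmax concentration / Times: overnight RGS4 induction, 30 min dye load 37 °C, 20 min compound RT / Signal: kinetic calcium fluorescence imaging with Fluo4-AM dye, 2 µM / Measure: Agonist-evoked peak-minus-minimum fluorescence over baseline, integrated ratio, B score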
RGS4 inh: inhibitors of human RGS4; B-score at 10 µM; HEK293 M3R/RGS4 inducible, Fluo-4 calcium flux; hits give high values; triggered by carbachol at its EC20; AID 463165; actives 0.45% (n = 310,000); P49798;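 active = B-score, a plate-corrected calcium signal, over three deviations above library mean, with baseline fluorescence within five deviations of library mean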;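 also: RGS4 expression induced by doxycycline in cells with stable M3 receptor; B-score is computed from the integrated fluorescence ratio over baseline after carbachol; higher B-score means a larger calcium signal and so more RGS4 inhibition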
MrgX1 ag: human MrgX1 receptor agonism, primary screen; Q96LB2; MrgX1-HEK293 cells, Fluo-4 calcium fluorescence, agonist mode; hits give high values; B-score at 10 µM; actives 0.44% (n = 310,000); AID 588627;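 active = calcium response B-score plate-corrected fluorescence ratio at least 3 library SD, with starting fluorescence B-score inside 5 SD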
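Test system: HEK293 cells stably expressing human MrgX1 receptor; Input: fifteen thousand cells per well; Dosing: compound delivered in addition one of three; Schedule: overnight seeding, then 1 h dark dye loading; Technique: Fluo-4 NW calcium fluorescence; Measure: B-scored fluorescence response ratio; Controls: positive and negative controls per plate.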
Active calls of the source: *; i = inactive; / = not tested or not shown.

SMILES	MrgX1 antag	KCC2 mod	MrgX1 allo act	RGS4 act	RGS4 inh	MrgX1 ag
CCCNC(=O)Cn1c(=O)/c(=C\c2ccc(-c3ccc([N+](=O)[O-])cc3)o2)s/c1=C\C(=O)C(C)(C)C	-9.51*	i	i	i	i	i
Cc1sc2ncn(CC(=O)NCC(=O)N3CCN(c4ccccc4F)CC3)c(=O)c2c1C	i	/	i	i	i	i
Cc1coc2c1c(C)cc1oc(=O)c(CC(=O)N[C@@H](C)C(=O)O)c(C)c12	i	/	i	i	i	i
Cc1ccc(Nc2nc(N)nc(CN3CCCCCC3)n2)cc1	i	0.00183	i	i	i	i
O=C(CN1CCCCC1)N1c2ccccc2Oc2ccccc21	i	0.556	i	-7.46*	i	i
CCN(CC)CCOC(=O)c1ccc(NC(=O)CCCN2C(=O)/C(=C/c3cccs3)SC2=S)cc1	i	/	i	-8.34*	i	i
C=CCNC(=O)C(=O)c1c(-c2ccccc2)[nH]c2ccccc12	i	-1.04	i	i	i	i
COc1ccc(N(CC(=O)N/N=C/c2cc3ccc(OC)cc3nc2Cl)S(=O)(=O)c2ccccc2)cc1	i	0.163	9.09*	i	i	i
CC1=C(C(N)=O)C(c2ccccc2[N+](=O)[O-])n2ncnc2N1 (centres undefined)	i	/	i	i	i	i
COc1ccccc1OCc1ccc(C(=O)Nc2cc(OC)c(OC)c(OC)c2)o1	i	/	i	i	i	i
COc1ccc(CNC(=O)CSc2nc3ccc(C)cc3[nH]2)cc1OC	i	/	i	i	i	i
C/C(=N\NC(=O)c1nnn(-c2nonc2N)c1CN(C)c1ccccc1)c1cccc(O)c1	i	/	i	i	i	i
CCc1cc(C(=O)NNC(=S)Nc2cc(C)ccc2C)cs1	i	10.2*	i	i	i	i
CC1CC(=O)c2c(cc3c(-c4c(O)cc(O)c5c(O)c6c(cc45)OC(C)CC6=O)c(O)cc(O)c3c2O)O1 (centres undefined)	-6.75*	-6.11*	i	i	i	i
COc1cc(/C(C)=C/c2ccccc2)c2c(c1)oc1ccccc12	i	/	9*	i	i	i
CCC(C)(C)c1ccc(OCCCC[n+]2ccc(C)cc2)c(C(C)(C)CC)c1	i	-1.25	i	-9.27*	i	i
CCOc1ccc(C(C)=O)cc1N1C(=O)C2C3C=CC(O3)C2C1=O (centres undefined)	i	-0.00793	i	i	i	31.5*
CCN1C(=O)/C(=C/C=C2\N(CC)c3cc(S(=O)(=O)N(C)C)ccc3N2c2ccccc2)SC1=S	i	-0.0245	i	i	i	36.4*
COc1ccc(CNC(=O)COc2cccnc2[N+](=O)[O-])cc1OC	i	/	6.93*	i	i	i
CN(Cc1ccc(F)cc1)C(=O)c1ccc(NS(=O)(=O)c2ccccc2)cc1	i	/	i	i	i	i
O=C1CCCC2=C1C(c1ccccc1)C1C(=O)c3ccccc3C1=N2 (centres undefined)	i	-0.606	i	i	i	i
Cc1ccc(-c2nnn(CC(=O)N(c3cccc(F)c3)C(C(=O)NC3CCCC3)c3ccco3)n2)o1 (centres undefined)	-6.58*	-0.587	i	i	i	i
CCCN(c1ccc(OCC)cc1)S(=O)(=O)c1ccc2c(c1)NC(=O)CO2	i	/	i	i	i	i
CCOc1ccccc1NC1=C(Cl)C(=O)N(c2ccc(OC)cc2)C1=O	i	-0.528	7.86*	i	i	i
COc1ccccc1CN(C)C(=O)c1cc(-c2cccs2)nc2ccccc12	i	/	i	-8.58*	i	i
SMILES	MrgX1 antag	KCC2 mod	MrgX1 allo act	RGS4 act	RGS4 inh	MrgX1 ag
S=c1[nH]nc(COc2ccccc2)n1/N=C/c1ccc(Cl)cc1	i	/	i	i	i	i
N#Cc1c(-c2ccccc2Cl)cc(-c2ccccc2)nc1Br	i	-0.208	i	-7.34*	i	i
CCN(CC)CCN1C(=O)/C(=C\c2ccc(Cl)c([N+](=O)[O-])c2)SC1=Nc1ccc(OC)cc1	i	/	i	i	26.7*	i
S=c1[nH]nc(C2CCCCC2)n1/N=C/c1ccncc1	i	1.09	i	i	i	i
Cn1c(-c2cccc([N+](=O)[O-])c2)cnc1NCc1cccc([N+](=O)[O-])c1	i	-1.18	i	i	i	i
Cc1ccc(CNC(=O)c2sccc2-n2cccc2)cc1	i	6.92*	i	i	i	i
O=C(/C=C/c1ccc(F)cc1)NC(=S)NNC(=O)[C@H]1C[C@@H]1c1ccccc1	i	/	i	i	i	42.8*
CN(C1CCCCC1)S(=O)(=O)c1ccc2c(c1)c(=O)c(C(=O)NCCN1CCCC1)cn2C	-4.61*	/	i	i	i	i
c1ccc(CNc2ccccn2)cc1	i	/	i	i	i	i
CCN(CC)Cc1ccccc1Sc1ccccc1	i	0.153	i	-9.21*	i	i
COc1ccc(-c2csc(NC(=O)CN3C(=O)C4CC=CCC4C3=O)n2)cc1OC (centres undefined)	i	/	i	i	i	47.8*
COc1cccc(C(=O)C2CCCN(CC3=Cc4cc(OC)ccc4OC3)C2)c1 (centres undefined)	i	-0.6	i	-7.04*	i	i
FC(F)(F)c1cc(-c2ccccc2)nc2nc(N3CCOCC3)sc12	i	1.31	i	i	i	i
Cc1ccc(-n2[nH]c(C)c(/C=N/n3c(C)nc4ccccc4c3=O)c2=O)cc1	i	/	i	i	i	i
CCCN(CC#CC(O)(c1ccccc1)c1cccnc1)CCC (centres undefined)	i	-0.509	i	i	i	i
COc1ccccc1NC(=O)COC(=O)c1ccccc1OCC(=O)Nc1ccc(SC(F)F)cc1	i	0.25	i	i	i	i
Cc1cc(NC(=O)c2ccccc2)ccc1NC(=O)Cc1ccccc1	i	/	i	i	i	i
COc1ccccc1CNC(=O)[C@H](C)NC(=O)C1CCN(C(=O)[C@@H]2CCCN2C(=O)OC(C)(C)C)CC1	i	/	i	i	i	i
COc1ccc(-c2cc(CCCC(=O)N3CCN(c4ccc(OC)cc4)CC3)no2)cc1	i	-0.927	i	i	i	i
CC(C)C(C)N(Cc1cccc(C(=O)O)c1)C(=O)c1ccc2ccccc2n1 (centres undefined)	i	/	i	i	i	i
